According to ChEMBL document CHEMBL1132975, “2',6'-Dimethylphenoxyacetyl: a new achiral high affinity P(3)-P(2) ligand for peptidomimetic-based HIV protease inhibitors” (J Med Chem, 2000):

Columns and labels:
[1] = target: T1, Human immunodeficiency virus type 1 protease (Human immunodeficiency virus 1, UniProt Q72874); test: In vitro inhibition of HIV-1.
[2] = tested on: Human immunodeficiency virus 1; test: Effective concentration to inhibit replication of viral strain HIV-1 IIIB in acutely infected C8166T cells; type: functional, organism-based; settings: Human immunodeficiency virus 1, C8166T
Procedure, shortened: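 HIV-1 IIIB infected C8166 T cells at MOI 0.001 in complete medium, then cultured 3 days with serially diluted inhibitor. Extracellular p24 core antigen was measured by ELISA on pooled supernatants (8 replicas) to give percent inhibition. EC50 came from a nonlinear Hill fit.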

[3] = Oral bioavailability in rat (dose 5 mg/kg); type: ADME, organism-based; settings: in vivo
[4] = Area Under the Curve (AUC) for the compound is evaluated after the oral administration at 5 mg/kg.; type: ADME, organism-based; parameters: dose 5 mg/kg, route oral; settings: in vivo
[5] = Half life for the clearance after intravenous (iv) administration of dose of 1 mg/kg; type: ADME, organism-based; parameters: dose 1 mg/kg, route intravenous; settings: in vivo
[6] = Half life for the clearance after intravenous (iv) administration of 1 mg/kg; type: ADME, organism-based; parameters: dose 1 mg/kg, route intravenous; settings: in vivo
[7] = The plasma concentration is evaluated after oral administration a dose of 5 mg/kg; type: ADME, organism-based; parameters: dose 5 mg/kg, route oral
[8] = tested on: Human immunodeficiency virus 2; test: Effective concentration to inhibit replication of viral strain HIV-2 ROD in acutely infected C8166T cells; type: functional, organism-based; settings: Human immunodeficiency virus 2, C8166T
[9] = tested on: Human immunodeficiency virus 2; test: The binding affinity is evaluated for viral strains HIV-2 ROD; type: functional, organism-based
[10] = tested on: Human immunodeficiency virus 1; test: The binding affinity is evaluated for viral strains HIV-1 IIIB; type: functional, organism-based
[11] = The compound was evaluated for oral bioavailability in the rat at a peroral (po) dose of 5 mg/kg; type: ADME, organism-based; settings: in vivo
[12] = The plasma concentration is evaluated after oral administration of 5 mg/kg; type: ADME, organism-based; parameters: dose 5 mg/kg, route oral
[13] = tested on: Human immunodeficiency virus 2; test: The binding affinity is evaluated for viral strains HIV-2 ROD.; type: functional, organism-based
[14] = target: T1, Human immunodeficiency virus type 1 protease; test: The inhibitory concentration was evaluated for viral strains HIV-2 ROD using a HIV protease HPLC based assay.

Row | Structure (SMILES) | IC50 [1] | EC50 [2] | further results
1 | CC(C)(C)NC(=O)[C@@H]1C[C@H](OCc2ccncc2)CCN1C[C@@H](O)[C@H](Cc1ccccc1)NC(=O)OCc1ccccc1 | 400 nM | – | –
2 | Cc1cccc(C)c1COC(=O)N[C@@H](Cc1ccccc1)[C@H](O)CN1CC[C@@H](OCc2ccncc2)C[C@H]1C(=O)NC(C)(C)C | 420 nM | – | –
3 | Cc1cccc(C)c1OCC(=O)N[C@@H](Cc1ccccc1)[C@H](O)CN(CC(C)C)S(=O)(=O)c1ccc(N)cc1 | 2.6 nM | 20 nM | –
4 | Cc1cc(S[C@@H]2CCN(C[C@@H](O)[C@H](Cc3ccccc3)NC(=O)COc3c(C)cccc3C)[C@H](C(=O)NC(C)(C)C)C2)nc(C)n1 | 1.5 nM | 1 nM | bioavailability [3]: 29%; AUC [4]: 1.67 µM·h; half-life [5]: 102 min
5 | Cc1ccccc1OCC(=O)N[C@@H](Cc1ccccc1)[C@H](O)CN1CC[C@@H](OCc2ccncc2)C[C@H]1C(=O)NC(C)(C)C | 120 nM | – | –
6 | Cc1c(O)cccc1C(=O)N[C@@H](Cc1ccccc1)[C@H](O)CN1CC[C@@H](OCc2ccncc2)C[C@H]1C(=O)NC(C)(C)C | 12 nM | 32 nM | –
7 | Cc1cccc(C)c1OCC(=O)N[C@@H](Cc1ccccc1)[C@H](O)CN1CC[C@@H](SCc2cccnc2)C[C@H]1C(=O)NC(C)(C)C | 1.7 nM | 6 nM | bioavailability [3]: 37%; AUC [4]: 3.26 µM·h; half-life [6]: 30 min; Cmax [7]: 2320 nM
8 | Cc1cccc(C)c1OCC(=O)N[C@@H](Cc1ccccc1)[C@H](O)CN1C[C@H]2CCCC[C@H]2C[C@H]1C(=O)NC(C)(C)C | 8.4 nM | 100 nM | –
9 | Cc1cccc(C)c1OCC(=O)N[C@@H](Cc1ccccc1)[C@H](O)CN1CC[C@@H](OCc2ccncc2)C[C@H]1C(=O)NC(C)(C)C | 7 nM | 24 nM | –
10 | Cc1cccc(C)c1OCC(=O)N[C@@H](Cc1ccccc1)[C@H](O)CN1CC[C@@H](Sc2ccncc2)C[C@H]1C(=O)NC(C)(C)C | – | 2 nM | bioavailability [3]: 61%; AUC [4]: 1.77 µM·h; half-life [6]: 24 min; EC50 [8]: 3 nM; Ki [9]: 0.023 nM; Ki [10]: 0.006 nM
11 | Cc1cccc(C)c1OCC(=O)N[C@@H](Cc1ccccc1)[C@H](O)CN1CC[C@@H](SCc2ccncc2)C[C@H]1C(=O)NC(C)(C)C | 1.8 nM | 4 nM | bioavailability [11]: 22%; AUC [4]: 1.71 µM·h; half-life [6]: 42 min; Cmax [12]: 1660 nM
12 | CC(C)(C)NC(=O)[C@@H]1C[C@H](OCc2ccncc2)CCN1C[C@@H](O)[C@H](Cc1ccccc1)NC(=O)O[C@@H]1CCOC1 | 260 nM | – | –
13 | CC(C)[C@H](NC(=O)c1ccc2ccccc2n1)C(=O)N[C@@H](Cc1ccccc1)[C@H](O)CN1CC[C@@H](OCc2ccncc2)C[C@H]1C(=O)NC(C)(C)C | – | 5 nM | EC50 [8]: 25 nM; Ki [13]: 0.13 nM; Ki [10]: 0.031 nM; IC50 [14]: 10 nM
14 | Cc1cccc(C)c1CCC(=O)N[C@@H](Cc1ccccc1)[C@H](O)CN1CC[C@@H](OCc2ccncc2)C[C@H]1C(=O)NC(C)(C)C | 2400 nM | – | –
15 | Cc1ccccc1COC(=O)N[C@@H](Cc1ccccc1)[C@H](O)CN1CC[C@@H](OCc2ccncc2)C[C@H]1C(=O)NC(C)(C)C | 210 nM | – | –
16 | CC(C)(C)NC(=O)[C@@H]1C[C@H](OCc2ccncc2)CCN1C[C@@H](O)[C@H](Cc1ccccc1)NC(=O)CSc1ccccc1 | 4200 nM | – | –
17 | CC(C)(C)NC(=O)[C@@H]1C[C@H](OCc2ccncc2)CCN1C[C@@H](O)[C@H](Cc1ccccc1)NC(=O)CCc1ccccc1 | 1400 nM | – | –
18 | Cc1ccccc1CCC(=O)N[C@@H](Cc1ccccc1)[C@H](O)CN1CC[C@@H](OCc2ccncc2)C[C@H]1C(=O)NC(C)(C)C | 2500 nM | – | –
19 | CC(C)(C)NC(=O)[C@@H]1C[C@H](OCc2ccncc2)CCN1C[C@@H](O)[C@H](Cc1ccccc1)NC(=O)CCCc1ccccc1 | > 20000 nM | – | –
20 | Cc1cccc(C)c1OC(C)C(=O)N[C@@H](Cc1ccccc1)[C@H](O)CN1CC[C@@H](OCc2ccncc2)C[C@H]1C(=O)NC(C)(C)C (stereo not given in full) | 20 nM | – | –
21 | CC(C)(C)NC(=O)[C@@H]1C[C@H](OCc2ccncc2)CCN1C[C@@H](O)[C@H](Cc1ccccc1)NC(=O)/C=C/c1ccccc1 | 11000 nM | – | –
22 | CC(C)(C)NC(=O)[C@@H]1C[C@H](OCc2ccncc2)CCN1C[C@@H](O)[C@H](Cc1ccccc1)NC(=O)COc1ccccc1 | 1100 nM | – | –
